Experimental data pooled from the literature.
Protocols differ between the studies behind these lines. pIC50: −log10 of the molar value. Values after ≈ are worked out from the molar mass of the structure shown.

SMILES | target or system | assay | system | conditions | endpoint | value
O=C(O)c1ccc(NCc2cc(Br)ccc2O)cc1 | NCI-H69 | cell growth or viability, resazurin | – | 72 h | pIC50 | < 4.00
CC(C)c1ccc(/C=C2\N=C(SCC(=O)O)N(c3ccccc3)C2=O)cc1 | Bacillus cereus | microbial growth, broth dilution | ATCC14579 | – | MIC | 12 µg/mL (≈ 31.5 µM)
CCCS(=O)(=O)Oc1ccc(C=NNC(=O)CSc2nc3c(C)cccc3c(=O)n2-c2ccccc2)cc1OC | Salmonella enterica | microbial growth, broth dilution | TYPHIMURIUM | – | MIC | 49 µg/mL (≈ 84.4 µM)
O=C(O)c1ccc(NCc2cccc(O)c2O)cc1 | NCI-H69 | cell growth or viability, resazurin | – | 72 h | pIC50 | 4.49
Cc1n[nH]c2ccc3nc(-c4ccc(C(=O)NCCN(C)C)cc4)c4c(c3c12)CCCCC4 | BJ | cell growth or viability | – | 72 h | GI50 | > 10 µM
N=c1sc(C(=O)c2ccc(Nc3cnccn3)cc2)nn1-c1ccccc1 | Salmonella enterica | microbial growth, broth dilution | ATCC13076 TYPHIMURIUM | – | MIC | 100 µg/mL (≈ 267 µM)
Cc1n[nH]c2ccc3nc(-c4ccc(C(=O)NCCN(C)C)cc4F)c4c(c3c12)CCCCC4 | BJ | cell growth or viability | – | 72 h | GI50 | > 10 µM
COc1ccc(N2N=C(C(C)=O)SC2=C(C#N)C(=O)c2ccc(Nc3cnccn3)cc2)cc1 | Salmonella enterica | microbial growth, broth dilution | ATCC13076 TYPHIMURIUM | – | MIC | 50 µg/mL (≈ 106 µM)
Cc1cccc2c(=O)n(-c3ccccc3)c(SCC(=O)NN=Cc3ccc(OS(C)(=O)=O)cc3)nc12 | Bacillus cereus | microbial growth, well diffusion | – | 20 µg/mL | inhibition zone | 2 mm
Cc1n[nH]c2ccc3nc(-c4ccc(C(=O)NCCN(C)C)cc4F)c4c(c3c12)CCCC4 | BJ | cell growth or viability | – | 72 h | GI50 | 2.21 µM
CC(=O)C1=NN(c2ccccc2)C(=C(C#N)C(=O)c2ccc(Nc3cnccn3)cc2)S1 | Salmonella enterica | microbial growth, broth dilution | ATCC13076 TYPHIMURIUM | – | MIC | 100 µg/mL (≈ 227 µM)
COc1cc(CNc2ccc(C(=O)O)cc2)cc(OC)c1O | NCI-H69 | cell growth or viability, resazurin | – | 72 h | pIC50 | < 4.00
CCS(=O)(=O)Oc1ccc(C=NNC(=O)CSc2nc3ccc(Cl)cc3c(=O)n2-c2ccccc2)cc1 | Bacillus cereus | microbial growth, well diffusion | – | 20 µg/mL | inhibition zone | 2 mm
CN(C)c1ccc(CNc2ccc(C(=O)O)cc2)cc1 | NCI-H69 | cell growth or viability, resazurin | – | 72 h | pIC50 | < 4.00
O=C(N[C@H](CO)[C@H](O)c1ccc([N+](=O)[O-])cc1)C(Cl)Cl | Salmonella enterica | microbial growth, broth dilution | ATCC13076 TYPHIMURIUM | – | MIC | 6.25 µg/mL (≈ 19.3 µM)
CN(C)CCNC(=O)c1ccc(-c2nc3ccc4[nH]ncc4c3c3c2CCCC3)c(F)c1 | BJ | cell growth or viability | – | 72 h | GI50 | 9.72 µM
CS(=O)(=O)Oc1ccc(C=NNC(=O)CSc2nc3ccc(Cl)cc3c(=O)n2-c2ccccc2)cc1 | Salmonella enterica | microbial growth, well diffusion | TYPHIMURIUM | 20 µg/mL | inhibition zone | 2 mm
CCc1nc(C(N)=O)c(Nc2ccc(N3CCC(N4CCN(C)CC4)CC3)c(OC)c2)nc1NC1CCOCC1 | BJ | cell growth or viability | – | 72 h | GI50 | > 10 µM
O=C(O)c1cn(C2CC2)c2cc(N3CCNCC3)c(F)cc2c1=O | Bacillus cereus | microbial growth, well diffusion | – | 20 µg/mL | inhibition zone | 5 mm
